The source made the active and inactive calls.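 How the source made its calls, unless noted: active means viability at or below 10% of carrier control in both of two separate runs; inconclusive means viability at or below 10% in only one of the two runs; inactive means the rest.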
Legend:
[1] = Her2 expression decrease, cell viability multiplex – SKBR3 breast tumor cells, AlphaScreen, ATP viability, primary screen (AID 461;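 active means Her2 level under about 52% in both replicate screens, with viability over 70% of control, limit read from the data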;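 on Her2 level: lower value means less Her2 protein in the cells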;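 on viability: percent of carrier control wells set as 100% viability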); details: SKBR3 Her2 protein level, 18-24 h, measured here: SKBR3 viability, ATP luminescence, at 10 µM
[2] = biological target: Receptor tyrosine-protein kinase erbB-2 (Homo sapiens) (UniProt P04626); test: as above; details: 18-24 h, at 10 µM, stronger effect = lower value
[3] = reduced viability of SK-BR-3 breast cancer cells – cell-based, 24 h, human, pilot screen (AID 572); details: SK-BR-3 viability, CellTiter-Glo luminescence, at 10 µM, stronger effect = lower value;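 further: compound exposure lasted between 18 and 24 h rather than exactly 24 h; 100% = carrier-treated control wells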
[4] = HUVEC growth inhibition – cell-based, human, primary screen (AID 575;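 active means viability at or below 30% in both replicate assays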;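 further: 100% = median of untreated cell wells with 0.1% DMSO on each plate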); details: HUVEC proliferation, CellTiter-Glo luminescence, 72 h; at 10 µM; stronger effect = lower value
Method in brief: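 Test system: HUVEC primary cells. Quantity: 1250 endothelial cells in each well. Dosing: single-point 10 µM, DMSO 0.1% final. Incubation: 72 h treatment at 37 °C. Measured by: CTG luminescence. Control set: DMSO cell controls and MePR drug controls. Plate: collagen-coated 384-well format.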

[5] = H69AR cell proliferation blockers – human, duplicate replicates, primary screen (AID 580;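 active means viability at or under a set limit in both replicates, limit being median viability minus 3 SD, cut at about 48% in these data, passing the limit was not always enough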;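 further: 100% = mean luminescence of untreated wells and 0% = no signal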); details: H69AR lung tumor cells viability, ATP luminescence, 72 h; at 10 µM; stronger effect = lower value
[6] = MRP1 drug-resistance reversers in H69AR cells – cell-based, doxorubicin co-treatment, pilot screen (AID 601;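 active means viability loss from added drug above about 55%, and viability with drug at most 40%, in both replicates, limit read from the data, passing the limit was not always enough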); details: CellTiter-Glo, 72 h, at 10 µM; for differential viability (reversal): stronger effect = higher value
[7] = yeast transport mutant growth inhibition pilot in 384-well plates, post-Golgi transport modulator project (AID 636; in the data active means inhibition above about 31%); details: absorbance 615 nm, about 18 h, stronger effect = higher value
[8] = growth suppression of yeast trafficking mutant, preliminary HTS, modulators of trafficking downstream of Golgi apparatus project, 1536-format plate, OD 615 nm (AID 637; in the data active means inhibition above about 30%); details: yeast transport mutant growth, absorbance 615 nm, 18 h; stronger effect = higher value
[9] = H69AR cells + 2 uM doxorubicin, measured here: viability with 2 uM doxorubicin, stronger effect = lower value
[10] = H69AR cells, compound alone cytotoxicity

Receptor tyrosine-protein kinase erbB-2 (Homo sapiens), sequence (P04626 whole entry, looked up): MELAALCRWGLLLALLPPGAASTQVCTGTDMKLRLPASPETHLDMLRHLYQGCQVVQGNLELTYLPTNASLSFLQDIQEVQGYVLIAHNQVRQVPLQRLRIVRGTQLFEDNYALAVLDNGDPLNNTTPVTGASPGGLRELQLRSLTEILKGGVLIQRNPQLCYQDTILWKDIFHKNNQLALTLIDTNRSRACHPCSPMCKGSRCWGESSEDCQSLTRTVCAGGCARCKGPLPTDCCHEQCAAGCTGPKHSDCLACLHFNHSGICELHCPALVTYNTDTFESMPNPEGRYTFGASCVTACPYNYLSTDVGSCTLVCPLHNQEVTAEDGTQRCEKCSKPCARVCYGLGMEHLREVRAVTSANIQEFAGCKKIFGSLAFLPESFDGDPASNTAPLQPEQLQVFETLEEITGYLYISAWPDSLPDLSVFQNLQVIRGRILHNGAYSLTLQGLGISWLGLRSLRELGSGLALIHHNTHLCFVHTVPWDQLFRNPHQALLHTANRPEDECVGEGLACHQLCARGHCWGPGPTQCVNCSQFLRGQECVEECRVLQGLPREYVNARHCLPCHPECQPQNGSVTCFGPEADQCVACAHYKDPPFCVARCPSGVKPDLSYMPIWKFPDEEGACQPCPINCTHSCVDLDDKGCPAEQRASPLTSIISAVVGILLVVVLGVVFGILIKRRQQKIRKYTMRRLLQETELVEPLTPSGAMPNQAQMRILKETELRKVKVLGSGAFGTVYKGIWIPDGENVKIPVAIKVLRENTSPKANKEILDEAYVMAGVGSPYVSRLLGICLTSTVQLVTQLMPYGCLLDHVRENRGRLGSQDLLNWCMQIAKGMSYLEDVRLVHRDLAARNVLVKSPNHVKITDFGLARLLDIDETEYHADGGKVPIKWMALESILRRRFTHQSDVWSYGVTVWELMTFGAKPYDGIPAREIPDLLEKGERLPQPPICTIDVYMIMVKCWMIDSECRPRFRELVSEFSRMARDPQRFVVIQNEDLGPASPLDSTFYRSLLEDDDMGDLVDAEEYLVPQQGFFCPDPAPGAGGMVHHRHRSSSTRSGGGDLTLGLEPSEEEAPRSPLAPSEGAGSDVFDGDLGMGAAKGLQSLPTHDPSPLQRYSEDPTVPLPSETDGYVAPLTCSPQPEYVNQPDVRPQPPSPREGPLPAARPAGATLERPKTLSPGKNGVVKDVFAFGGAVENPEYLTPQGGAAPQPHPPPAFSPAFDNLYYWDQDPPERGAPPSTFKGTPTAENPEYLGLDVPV

SMILES | viability [1] | Her2 level [2] | viability [3] | viability [4] | viability [5] | differential viability (reversal) ([6]; H69AR cells + 2 uM doxorubicin) | viability [6, 9] | viability [6, 10] | inhibition [7] | inhibition [8]
CCCn1c(C)nc2c(c1=O)c1nc3ccccc3nc1n2CCc1ccccc1 | 98% | 103% (inactive) | 98% (inactive) | 102% (inactive) | 88.5% (inactive) | -3.46% (inactive) | 91.9% | 88.5% | -4.42% (inactive) | 0.5% (inactive)
O=C(Nc1ccc2c(c1)OCCO2)C1CCCN(S(=O)(=O)c2cnc[nH]2)C1 (stereo not given) | 82.5% | 111% (inactive) | 82.5% (inactive) | 100% (inactive) | 94.7% (inactive) | 8.45% (inactive) | 86.2% | 94.7% | -3.2% (inactive) | -3.93% (inactive)
COc1ccc2c(c1)C1(C)CC(C)(C)N2C(=O)N1c1ccccc1 (stereo not given) | 101% | 89.5% (inactive) | 101% (inactive) | 61.5% (inactive) | 67.3% (inactive) | -16.7% (inactive) | 84% | 67.3% | -5.07% (inactive) | -5.41% (inactive)
CCOC(=O)C1=C(c2ccccc2)N2CCN=C2S1 | 94.5% | 100% (inactive) | 94.5% (inactive) | 100% (inactive) | 94.8% (inactive) | 5.97% (inactive) | 88.8% | 94.8% | -0.93% (inactive) | -9.68% (inactive)
Cc1noc(C)c1COC(=O)c1ccccc1Oc1ccccc1 | 91% | 106% (inactive) | 91% (inactive) | 79.1% (inactive) | 96.5% (inactive) | 26.8% (inactive) | 69.8% | 96.5% | -3.25% (inactive) | -5.56% (inactive)
CC(C)=CC(=O)N1CCCc2ccccc21 | 112% | 90% (inactive) | 112% (inactive) | 105% (inactive) | 98.4% (inactive) | 5.13% (inactive) | 93.2% | 98.4% | -4.53% (inactive) | -7.21% (inactive)
Cc1ncc(CO)c2c1OC(C)(C)OC2 | 95.5% | 104% (inactive) | 95.5% (inactive) | 92.8% (inactive) | 93.5% (inactive) | 4.48% (inactive) | 89% | 93.5% | -5.79% (inactive) | -0.91% (inactive)
Nc1cc(-c2ccc(Br)cc2)nn1S(=O)(=O)c1ccccc1 | 90% | 108% (inactive) | 90% (inactive) | 74.2% (inactive) | 88% (inactive) | 0.535% (inactive) | 87.5% | 88% | 0.26% (inactive) | 3.67% (inactive)
O=C(CCN1CCOCC1)Nc1cccc(Br)c1 | 100% | 86% (inactive) | 100% (inactive) | 78.9% (inactive) | 92.9% (inactive) | 7.72% (inactive) | 85.2% | 92.9% | -5.47% (inactive) | -6.56% (inactive)
COC(=O)c1ccccc1NC(=O)Cn1ccnc1 | 110% | 88.5% (inactive) | 110% (inactive) | 80.8% (inactive) | 97.7% (inactive) | -3.07% (inactive) | 101% | 97.7% | -2.3% (inactive) | 1.11% (inactive)
CC1CCN(Cc2ccc(-c3nn[nH]n3)cc2)CC1 | 116% | 86.5% (inactive) | 116% (inactive) | 99.6% (inactive) | 95% (inactive) | 0.33% (inactive) | 94.7% | 95% | 1.04% (inactive) | 30% (active)
CCOC(=O)c1c(C)c(C(=O)NCC2CCCO2)c(C)n1C (stereo not given) | 100% | 82.5% (inactive) | 100% (inactive) | 83.5% (inactive) | 92.2% (inactive) | 11.9% (inactive) | 80.3% | 92.2% | -1.71% (inactive) | 1.59% (inactive)
CCOC(=O)c1ccc(N2C(=O)CC(N(C)CCc3ccc(OC)c(OC)c3)C2=O)cc1 (stereo not given) | 102% | 123% (inactive) | 102% (inactive) | 101% (inactive) | 96.8% (inactive) | 12.1% (inactive) | 84.7% | 96.8% | -2.73% (inactive) | -8.83% (inactive)
Nc1nnc(C(=O)c2ccccc2N)s1 | 108% | 91% (inactive) | 108% (inactive) | 102% (inactive) | 96.3% (inactive) | 5.43% (inactive) | 90.9% | 96.3% | -1.04% (inactive) | 3.93% (inactive)
CC(C)[C@H](NC(=O)OC(C)(C)C)c1nnc(SCC(=O)Nc2ccc(Br)cc2)o1 | 96.5% | 108% (inactive) | 96.5% (inactive) | 87.5% (inactive) | 93.9% (inactive) | 5.79% (inactive) | 88.1% | 93.9% | -1.17% (inactive) | -14% (inactive)
COC(=O)Nc1sc2c(c1C(=O)N1CCOCC1)CCC(C)C2 (stereo not given) | 89.5% | 88.5% (inactive) | 89.5% (inactive) | 79.7% (inactive) | 93.9% (inactive) | -1.66% (inactive) | 95.6% | 93.9% | -2.89% (inactive) | 26% (inactive)
CCOC(=O)C(NC(C)=O)(NS(=O)(=O)c1ccccc1)C(F)(F)F (stereo not given) | 122% | 101% (inactive) | 122% (inactive) | 101% (inactive) | 100% (inactive) | 5.89% (inactive) | 94.2% | 100% | -4.16% (inactive) | 1.59% (inactive)
COc1cc(OC)cc(-c2nc3cc(C)ccc3o2)c1 | 95.5% | 70.5% (inactive) | 95.5% (inactive) | 62.8% (inactive) | 73% (inactive) | -2.79% (inactive) | 75.8% | 73% | -3.16% (inactive) | -4.52% (inactive)
O=C(Nc1ccc(N2CCN(Cc3ccccc3Cl)CC2)cc1)c1cccnc1 | 91% | 108% (inactive) | 91% (inactive) | 117% (inactive) | 103% (inactive) | 5.44% (inactive) | 98% | 103% | 2.16% (inactive) | 0.82% (inactive)
C(=C\c1ccccc1)/CN1CCN(Cc2ccc3c(c2)OCCO3)CC1 | 85% | 91.5% (inactive) | 85% (inactive) | 105% (inactive) | 93% (inactive) | 4.42% (inactive) | 88.6% | 93% | -3.77% (inactive) | 1.15% (inactive)
CCCC(=O)Nc1nnc(CC(=O)OCC)s1 | 111% | 108% (inactive) | 111% (inactive) | 113% (inactive) | 88.1% (inactive) | -0.96% (inactive) | 89% | 88.1% | -2.21% (inactive) | -7.14% (inactive)
CC1(C)Cc2noc(N)c2C(C)(C)N1OC(=O)c1ccccc1 | 107% | 132% (inactive) | 107% (inactive) | 104% (inactive) | 107% (inactive) | 21.2% (inactive) | 86.2% | 107% | 0% (inactive) | -5.4% (inactive)
COc1ccc(OC)c(S(=O)(=O)NCCC2=CCCCC2)c1 | 77% | 87.5% (inactive) | 77% (inactive) | 106% (inactive) | 96.6% (inactive) | -5.82% (inactive) | 102% | 96.6% | -6.89% (inactive) | -3.77% (inactive)
CCOC(=O)N1CCN(C(=O)CSCC(=O)Nc2nc(-c3ccc(OC)cc3)cs2)CC1 | 116% | 104% (inactive) | 116% (inactive) | 77.8% (inactive) | 94.9% (inactive) | 1.77% (inactive) | 93.1% | 94.9% | -1.3% (inactive) | -6.89% (inactive)
CC(C)c1nnc(SCC(=O)NCc2ccco2)n1C | 105% | 91% (inactive) | 105% (inactive) | 94.7% (inactive) | 79.6% (inactive) | -5.55% (inactive) | 85.2% | 79.6% | -0.14% (inactive) | 4.76% (inactive)
CN(Cc1ccccc1)C(=O)CNC(=O)Cn1cnc2ccccc2c1=O | 100% | 83% (inactive) | 100% (inactive) | 91.9% (inactive) | 100% (inactive) | 9.23% (inactive) | 90.8% | 100% | -3.11% (inactive) | -5.71% (inactive)
Cc1ccc(-n2nc(C(=O)N3CCN(C)CC3)c3c4ccccc4n(C)c3c2=O)cc1 | 90.5% | 80% (inactive) | 90.5% (inactive) | 99.9% (inactive) | 96.8% (inactive) | 2.81% (inactive) | 93.9% | 96.8% | -1.97% (inactive) | -1.61% (inactive)
O=C(CCN1C(=O)C2C3C=CC(C3)C2C1=O)N1CCN(c2ccccc2Cl)CC1 (stereo not given) | 97% | 89.5% (inactive) | 97% (inactive) | 82.3% (inactive) | 96% (inactive) | 8.21% (inactive) | 87.8% | 96% | -5% (inactive) | -3.17% (inactive)

Reference: PubChem BioAssay
